# A selection: hits, their analogues and other compounds. The true share with any hit is near 4.6%.
# TAAR1 agonist: agonists of human TAAR1; activation, % at 3 µM; AID 624467; Q96RJ0; actives 0.99% (n = 360,000); CHO RD-HGA16 TAAR1, Fluo-8 calcium fluorescence; vehicle wells 0%, saturating PEA agonist 100%;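 active = activation above the mean activation of all test compounds in the run plus 3 SD, cut at about 38% in these data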
# Target sequence (Q96RJ0 whole entry, looked up): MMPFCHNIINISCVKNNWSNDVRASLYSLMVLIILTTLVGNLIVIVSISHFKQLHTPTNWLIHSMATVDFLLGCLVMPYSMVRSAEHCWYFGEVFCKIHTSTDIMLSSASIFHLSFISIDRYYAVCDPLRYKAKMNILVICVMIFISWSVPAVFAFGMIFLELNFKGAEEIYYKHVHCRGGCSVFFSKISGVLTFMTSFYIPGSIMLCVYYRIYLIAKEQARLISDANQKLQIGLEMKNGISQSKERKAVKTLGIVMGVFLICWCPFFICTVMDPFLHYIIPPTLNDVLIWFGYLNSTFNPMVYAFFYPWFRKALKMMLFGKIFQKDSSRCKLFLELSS
#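 System: CHO-derived RD-HGA16 cells with stable Gα16 and human TAAR1 / Times: 17-24 h plating, Fluo-8 75 min 37 °C, 30 min RT / Technique: calcium-sensitive Fluo-8 signal, excitation 470-495, emission 515-575 nm / Measure: % activation relative to PEA EC100 response / Benchmarks: DMSO and PEA EC100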
# GPR7 antagonist: human neuropeptides B/W receptor 1 antagonism | P48145 | GPR7-expressing cells, fluorescence antagonist assay | inhibition, % at 4.4 µM | actives 1.1% (n = 290,000) | AID 1861; in the data active = inhibition above about 16%, passing the limit was not always enough;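 note: cells stimulated with the agonist NPW; 0% = agonist with vehicle and 100% = vehicle without agonist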
# Target sequence (P48145 whole entry, looked up): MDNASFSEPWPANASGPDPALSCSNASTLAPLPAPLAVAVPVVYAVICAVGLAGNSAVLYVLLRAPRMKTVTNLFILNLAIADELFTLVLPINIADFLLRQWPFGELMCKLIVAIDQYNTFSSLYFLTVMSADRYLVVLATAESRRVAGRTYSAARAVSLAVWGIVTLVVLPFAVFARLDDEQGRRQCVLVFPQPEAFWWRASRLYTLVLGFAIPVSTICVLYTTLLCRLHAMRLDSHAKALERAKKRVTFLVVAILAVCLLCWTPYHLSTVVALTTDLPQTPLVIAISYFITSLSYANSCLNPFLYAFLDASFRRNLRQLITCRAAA
# TAAR1 antag: human TAAR1 antagonism. Q96RJ0. CHO RD-HGA16 TAAR1, Fluo-8 calcium fluorescence, antagonist. inhibition, % at 3 µM. actives 1.5% (n = 360,000). AID 624466;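 active = inhibition above a per-plate cutoff, the mean inhibition of test compounds on that plate plus 3 SD, cut at about 49% in these data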;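 note: 0% = DMSO plus EC80 beta-PEA response and 100% = DMSO alone without agonist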
#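 Material: RD-HGA16 CHO cells with stable hTAAR1 and Gα16; Dosing: single nominal final test compound concentration of 3 µM; Schedule: seeding 17-24 h prior, 75-min 37 °C, 30-min RT dye loading; Detection: kinetic Fluo-8 calcium fluorescence measurement; Measure: % inhibition from peak post-agonist over basal fluorescence ratio; Benchmarks: vehicle and agonist controls.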
# CHO parental Ca: signal in parental CHO cells, OX1R antagonist counter-screen; actives 0.63% (n = 330,000); parental CHO-K1, ATP-induced calcium, Fluo-8 fluorescence; inhibition, % at 5.6 µM; AID 463079;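 active = inhibition above that plate's mean sample inhibition plus 3 SD, cut at about 26% in these data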;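 note: 0% = ATP-challenged DMSO wells and 100% = DMSO wells without ATP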
#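 Material – parental CHO cells · Reagent – ATP stimulus · Compound – single nominal dose of 5.6 µM per compound · Detection – Fluo-8 fluorescence · Read-out basis – percent inhibition of calcium signal · Controls – ATP-challenged DMSO wells low, unchallenged DMSO wells high · Repeats – no replicates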
# OX1R antag-1: OX1R (human) antagonism; inhibition, % at 6.6 µM; O43613; OX1R-expressing cells, FRET antagonist read-out; actives 1.8% (n = 330,000); in the data active = inhibition mostly above about 38%, no sharp cut-off; inactive = mostly below about 40%;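 note: 0% = agonist challenge alone and 100% = reference antagonist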
# OX1R antag-2: antagonists of human orexin 1 receptor; O43613; CHO/OX1R cells, Fluo-8 calcium fluorescence, orexin A; actives 0.43% (n = 330,000); AID 434989; inhibition, % at 5 µM;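 active = inhibition above its plate's threshold, mean inhibition of all tested compounds on the plate plus 3 SD, cut at about 37% in these data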;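 note: 0% = orexin A challenge wells and 100% = SB-334867-A antagonist wells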
# GPR7 antag conf: human GPR7 antagonism, confirmation assay; shares compounds with GPR7 antagonist; GPR7-expressing cells, calcium fluorescence antagonist mode; inhibition, % at 4.4 µM; actives 52% (n = 2,400); AID 1952; in the data active = inhibition above about 24%;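 note: stimulated with the GPR7 agonist NPW; 0% = agonist plus vehicle and 100% = vehicle alone without agonist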
# MCHR1 antagonist: antagonizes human MCHR1, a GPR7 antagonist counter-screen; shares compounds with GPR7 antagonist; MCHR1-expressing cells, fluorescence antagonist assay; inhibition, % at 4.4 µM; actives 62% (n = 2,400); AID 2148; in the data active = inhibition above about 22%;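 note: 0% = vehicle with agonist and 100% = vehicle without agonist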
# Starred values were filed as active, the others as inactive; nt = not tested or not shown.
SMILES,TAAR1 agonist,GPR7 antagonist,TAAR1 antag,CHO parental Ca,OX1R antag-1,OX1R antag-2,GPR7 antag conf,MCHR1 antagonist
Cc1csc(NC(=O)C2CCN(C(=O)CSc3nnc(C)n3Cc3ccccc3)CC2)n1,10,-11,-14,-5,4,-22,nt,nt
CCN(CC#CCC(O)(c1ccccc1)C1CCCC1)C(C)C (configuration not stated),11,29*,3,-22,20,-18,3,-1
C/C(=N\NC(=O)c1ccccc1F)c1cccc(NC(=O)c2ccccc2)c1,1,-8,2,-12,10,-22,nt,nt
Nc1nc2n(n1)C(c1cccc(Br)c1)CC(c1ccc(F)cc1)N2 (configuration not stated),13,35*,8,-7,14,-13,18,4
CN1CCN(C(=O)CCn2c(=S)[nH]c3ccccc3c2=O)CC1,1,nt,0,nt,nt,nt,nt,nt
CC1CCc2cc(F)ccc2N1C(=O)c1cccnc1 (configuration not stated),0,26*,-8,-11,-1,-10,-5,1
CNC(=O)C1C2C=CC3(O2)C1C(=O)N(C1CC1)C3C(=O)NCc1ccc(OC)cc1 (configuration not stated),4,25*,10,2,23,-10,-3,-3
Clc1ccccc1/C=C/c1ccnc2ccccc12,15,7,7,-39,20,-32,-6,13
O=C(CCN1C(=O)/C(=C\c2ccccc2)SC1=S)N1CCCCC1,-1,22*,-11,-14,12,-5,8,-1
C(=C\c1ccccc1)/CSc1nnc(-c2cnccn2)n1Cc1ccco1,-3,21*,-1,-14,22,-13,24*,39*
COc1cc(CNCCN2CCOCC2)ccc1OCc1ccc(Cl)cc1,4,9,-7,-18,23,-15,nt,nt
Brc1cc2c(cc1/C=N/Nc1nc(N3CCCCC3)nc(N3CCCCC3)n1)OCO2,nt,25*,nt,nt,nt,nt,-28,-4
CCOc1ccc(-c2c(C(=O)N/N=C(\C)c3ccccc3OC)nnn2-c2nonc2N)cc1,5,-3,-19,-1,11,-3,nt,nt
COc1ccccc1CNC(=O)CSc1nc(-c2ccccc2)cn1N,4,27*,-16,-3,73*,10,-10,8
Cc1ccc(NC(=O)CN(C2=NC3CS(=O)(=O)CC3S2)c2ccccc2)cc1 (configuration not stated),1,nt,-14,nt,nt,nt,nt,nt
Cc1ccc(NC(=S)NCc2ccc(Cl)cc2)c(C)c1,0,31*,-7,-1,4,-29,24*,10
CC1(C(=O)NCc2ccccc2)CSCC(=O)N1CCOc1ccccc1 (configuration not stated),0,nt,1,nt,nt,nt,nt,nt
COc1ccc(-n2c(SCCC#N)nnc2-c2cc(Cl)ccc2OC)cc1Cl,14,24*,22,-8,6,-26,40*,46*
C#CCN(C[C@H]1[C@H](OC(=O)NC2CC2)[C@H](OC(=O)NC2CC2)C[C@@H](C(=O)OC)[C@H]1C(=O)OC)S(=O)(=O)c1ccc(C)cc1,1,nt,-6,nt,nt,nt,nt,nt
COC(=O)CCN(C1CCCCC1)S(=O)(=O)c1ccc(S(=O)(=O)NC2CCCCC2)cc1,18,40*,1,4,13,-16,51*,32*
CC(C)CC(=O)NC(Nc1ccc([N+](=O)[O-])cc1)C(Cl)(Cl)Cl (configuration not stated),16,26*,7,-3,15,-6,14,45*
O=C(Nc1ccccc1OC(F)F)c1ccc(N2CCCC2=O)cc1,2,nt,-7,nt,nt,nt,nt,nt
COc1ccc(OC)c(S(=O)(=O)N2CCC(C(=O)NC3CCCCCC3)CC2)c1,0,26*,-18,-13,6,-32,-3,12
COCCN1C(=O)CN(S(C)(=O)=O)CC1(C)C(=O)Nc1ccc2c(c1)OCCO2 (configuration not stated),2,nt,-23,nt,nt,nt,nt,nt
O=C(N/N=C/c1cccc(OC(=O)c2ccco2)c1)c1ccc(F)cc1,-1,22*,18,-11,10,-21,16,23*
SMILES,TAAR1 agonist,GPR7 antagonist,TAAR1 antag,CHO parental Ca,OX1R antag-1,OX1R antag-2,GPR7 antag conf,MCHR1 antagonist
OCCN1CCN(CC(O)COc2ccc(Cl)cc2)CC1 (configuration not stated),4,-7,-3,-1,14,-7,nt,nt
COc1cccc(OCc2cc(C(=O)NCc3cnc4ccccn34)no2)c1,15,30*,10,-1,15,-9,33*,48*
Nc1[nH]c(C(=O)c2ccccc2)c(-c2ccccc2Cl)c1C(=O)c1ccccc1,9,nt,44,nt,nt,nt,nt,nt
CCCn1c(SCC(=O)NC2CCCCC2C)n[nH]c1=O (configuration not stated),8,0,6,1,11,-15,nt,nt
Cc1ccc(CSc2nnc(-c3cccc(S(=O)(=O)N4CCOCC4)c3)n2CC(C)C)cc1,6,35*,0,-10,8,-20,19,25*
COc1cccc(/C=N/Nc2ccccc2C(=O)O)c1O,1,-6,-7,1,1,8,nt,nt
N#CCCn1cc(C=C(C#N)C#N)c(-c2ccc(Cl)cc2)n1,0,32*,-13,-3,30,-8,12,2
O=C(Nc1cccc2ccccc12)c1ccccc1NS(=O)(=O)c1cccc2cccnc12,2,-1,4,-17,65,15,nt,nt
Cc1ccc2nc(SCC(=O)Nc3cc(C(C)(C)C)nn3-c3ccccc3)[nH]c2c1,1,-22,-10,-20,10,-21,nt,nt
O=C(Cc1ccccc1)Nc1nccs1,4,2,-1,-3,26,1,nt,nt
O=[N+]([O-])c1ccc(N2CCN(C(=S)NCc3ccc(Cl)cc3)CC2)cc1,6,51*,36,84*,32,51*,81*,87*
CC(=O)c1ccc(N2CCN(S(=O)(=O)c3ccc4c5c3CC(=O)N5CC(C)S4)CC2)cc1 (configuration not stated),nt,25*,nt,-9,13,-7,11,41*
O=C(COc1ccc(Cl)cc1)Nc1ccc2c(c1)C(=O)NC2=O,6,33*,-5,18,38,21,24*,27*
O=c1[nH]nc(Cc2ccc(Cl)cc2)c2ccccc12,21,1,11,-9,22,-24,nt,nt
CCCCc1noc2c1/C(=N\O)CC(c1ccccc1)C2 (configuration not stated),0,41*,-6,15,11,5,36*,23*

# Bioassay records from PubChem.
